“Also recorded” adds a separate entry of the source.
Legend:
AML cell lines [1] = test: CellTiter-Glo cell viability across the cell line panel; assay type: cell-based, human; details: for sensitivity of the Val-boroPro-sensitive AML cell lines to the compound: cell viability relative to DMSO; for sensitivity of the Val-boroPro-sensitive AML cell lines to the compound / reduction in cell viability: 48 h
[2] = system: caspase-1 knockout OCI-AML2, MV4;11 and THP-1 cells; test: Cell viability of caspase-1 knockout cells; assay type: cell-based, human
THP-1 or MV4;11 cells = test: LDH release with Val-boroPro plus bortezomib; assay type: cell-based, human; details: bortezomib 100 nM with Val-boroPro 2 μM, 6 h
AML cell lines [3] = details: cited from earlier work
primary AML cells = test: Primary cancer cell assay; assay type: cell-based, human; details: 20 µM, 48 h, FACS
K562 cells = test: CellTiter-Glo cell viability assay; assay type: cell-based, human
HEK 293T cells = test: CellTiter-Glo cell viability assay; assay type: cell-based, human; details: HEK293T
[4] = Evaluation in wild-type C57BL/6J mice; assay type: in vivo, mouse; details: 20 μg i.p.
How it was run: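 Female C57BL/6J mice (7 weeks) received vehicle (1 mM HCl/PBS) or 20 μg either once (n=5/group, harvested at 6 h or 24 h) or once daily, 5 days/week for two weeks (10 doses, n=4, harvested 24 h after the last dose). Blood was analysed for complete blood count and blood chemistry.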

non-AML cell lines = test: CellTiter-Glo cell viability across the cell line panel; assay type: cell-based, human
How it was run: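 Cells were dispensed at 2000 cells/well in 25 μL of medium, and compound was added by pintool. MV4;11 and RS4;11 were incubated 22 h and all other lines 46 h, at 37 °C. Plates were equilibrated to room temperature, then CellTiter-Glo was added, with 2 min orbital shaking and 10 min at room temperature. Luminescence is expressed relative to DMSO as mean ± SEM of three biological replicates.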

primary B-ALL = test: Primary cancer cell assay; assay type: cell-based, human; details: 20 µM, 48 h, FACS
[5] = system: primary human cancer AML-10; test: AML-10 patient-derived xenograft; assay type: in vivo, mouse; details: 2 mg/kg, PDX model
[6] = system: CARD8−/− THP-1, MV4;11 and OCI-AML2 cells; test: LDH release / GSDMD cleavage in CARD8 knockout cells; assay type: cell-based, human; details: 2 μM; 24 h OCI-AML2 and MV4;11, 48 h THP-1
sensitive AML cell lines = test: Immunoblotting of GSDMD and PARP cleavage; assay type: cell-based, human; details: 24 h
[7] = system: primary human cord blood CD34+ cells; test: CellTiter-Glo cell viability assay; assay type: cell-based; details: 6 μM, 24 h, Cell Titer Glo
How it was run: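 Human cord blood cells were thawed in IMDM/15% FBS with DNase1 (1 mg/mL). Culture medium was IMDM/10% FBS with TPO, SCF and G-CSF (each 100 ng/mL). Cells were assayed immediately after thawing at 2000 cells/well with pintool compound addition, incubated 22 h at 37 °C, and read by CellTiter-Glo luminescence after 2 min shaking and 10 min at room temperature.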

primary T-ALL samples = test: Primary cancer cell assay; assay type: cell-based, human; details: 20 µM, FACS
How it was run: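 Bone marrow aspirates were strained, Ficoll-separated and ACK-lysed, then frozen; AML samples 1–4 were first passaged in NSG mice. Cells were thawed in IMDM/15% FBS with DNase1 and cultured with 2-mercaptoethanol, G-CSF, SCF, IL-3 and FLT3-ligand. One day later, 100,000 cells/well were treated in triplicate with 20 μM or DMSO for 40 h at 37 °C. Death was scored by flow cytometry (anti-human/anti-mouse CD45, PI or DAPI).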

MV4;11 leukemia cells = test: Disseminated MV4; assay type: in vivo, mouse; details: 20 μg i.p. once daily, 5 days a week for 4 weeks; log-rank test
How it was run: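 Luciferase-expressing MV4;11 cells (1 million, neomycin-selected) were injected into the tail vein of 200 cGy-irradiated 7-week female NSG mice. From day 5, randomized mice (n=9/group) got 100 μL i.p. vehicle (1 mM HCl in PBS, pH 7.4) or 20 μg/100 μL once daily, 5 days/week for 4 weeks. BLI tracked burden. Survival ran from inoculation to moribund state (6/group), analysed by log-rank test.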

G-CSF and Cxcl1 = details: mice; cited from earlier work
Tolerability in MV4 = assay type: in vivo, mouse; details: NSG mice, 20 μg i.p., treatment day 23
How it was run: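 Disseminated MV4;11-Luc NSG model: mice were dosed i.p. with 100 μL vehicle (1 mM HCl/PBS) or 20 μg/100 μL daily, 5 days/week, and weighed daily. After 23 days of dosing, peripheral blood was taken from 3 mice per group, chosen by high, median and low BLI flux. It was analysed for complete blood counts and blood chemistry. Femur, spleen, lung and liver sections were H&E-stained.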

[8] = system: NLRP1−/− THP-1 and MV4;11 cells; test: LDH release / GSDMD cleavage in NLRP1 knockout cells; assay type: cell-based, human
[9] = system: HEK 293T cells stably expressing hCASP1 and hGSDMD transfected with CARD8; test: LDH release from transfected HEK 293T cells; assay type: cell-based, human; details: 2 μM, 24 h; CARD8 but not NLRP1 or S297A CARD8
How it was run: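 HEK 293T cells stably expressed human caspase-1 (hygromycin-selected) and gasdermin D (puromycin-selected) after lentiviral transduction. They were seeded at 0.5 × 10^6/well in DMEM/10% FBS one day before Fugene HD transfection, with total DNA brought to 2 μg with RFP vector; RFP vector alone served as mock. After 24 h, cells got DMSO or 2 μM for a further 24 h. Supernatant LDH was measured (mean ± SEM, three experiments).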

[10] = cited from earlier work
[11] = system: CASP1−/− MV4;11 leukemia cells; test: Disseminated CASP1−/− MV4; assay type: in vivo, mouse; details: 20 μg i.p. once daily, 5 days a week, 3 weeks
How it was run: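 NSG mice (female, 7 weeks, 200 cGy irradiated) received 1 million luciferase-expressing CASP1−/− MV4;11 cells by tail vein. On day 5 they were randomized (n=9/group) and dosed i.p. with 100 μL vehicle (1 mM HCl in PBS, pH 7.4) or 20 μg/100 μL once daily, 5 days/week. Dosing stopped after 3 weeks. Burden was tracked by bioluminescence; survival to moribund state used all 9 animals.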

G-CSF = details: healthy volunteers and cancer patients; cited from earlier work

## CC[C@@H](C)[C@H](N)C(=O)N1Cc2ccccc2C1 [L-allo-Ile-isoindoline]
AML cell lines [1]
  sensitivity of the Val-boroPro-sensitive AML cell lines to the compound: sensitive
[2]
  sensitivity of caspase-1 knockout cells: resistant

## CC(C)C[C@H](NC(=O)[C@H](Cc1ccccc1)NC(=O)c1cnccn1)B(O)O [bortezomib]
THP-1 or MV4;11 cells
  effect on activation of CARD8 by Val-boroPro (LDH release): blocks

## N[C@@H](CC(=O)N1CCn2c(nnc2C(F)(F)F)C1)Cc1cc(F)c(F)cc1F [sitagliptin]
AML cell lines [1]
  sensitivity of the Val-boroPro-sensitive AML cell lines to the compound: not sensitive

## N#C[C@@H]1CCCN1C(=O)CNC12CC3CC(CC(O)(C3)C1)C2 [vildagliptin]
AML cell lines [3]
  anti-AML cytotoxicity on its own: did not exhibit any anti-AML cytotoxicity

## CC(C)[C@H](N)C(=O)N1CCC[C@H]1B(O)O [Val-boroPro]
Primary AML cells
  cell death in primary AML samples: sensitive
K562 cells
  cell death after 5 days of treatment: no cell death
HEK 293T cells
  cell death after 5 days of treatment: no cell death
[4]
  effects on peripheral blood counts or body weight: no significant effects
AML cell lines [1]; KG1, THP-1 and NOMO-1
  reduction in cell viability: 40–65%
AML cell lines [1]; MV4;11, OCI-AML2, SET-2, RS4;11 and MOLM-13
  reduction in cell viability: > 80%
AML cell lines [1]; Homo sapiens, read-out: IC50 values in sensitive AML cell lines
  IC50: 0.006 to 0.206 µM
AML cell lines [1]; MV4;11 and OCI-AML2 cells
  time in which cells died: 1 to 2 days
AML cell lines [1]; THP-1 and NOMO-1 cells
  compound treatment required to achieve maximal cell killing: 5 days
non-AML cell lines
  activity against non-AML cell lines tested: no activity
Primary B-ALL
  cell death in primary B-ALL: sensitive
[5]
  weight loss associated with leukemia progression: slowed weight loss
[2]
  sensitivity of caspase-1 knockout cells: resistant
[6]
  sensitivity of CARD8−/− cells (GSDMD cleavage, cell death): completely resistant
Sensitive AML cell lines
  cleavage of gasdermin D (GSDMD), not PARP: induced cleavage
[7]
  cell death in primary CD34+ human cord blood cells: sensitive
Primary T-ALL samples
  cell death in primary T-ALL samples: completely resistant
MV4;11 leukemia cells
  median extension in survival: 24.5 days
G-CSF and Cxcl1
  serum protein levels of several cytokines, including G-CSF and Cxcl1: increases
Tolerability in MV4
  effects on peripheral blood cell counts, serum chemistry, body weight: no significant effects
[8]
  pyroptosis in NLRP1−/− cells: induced pyroptosis
[9]
  cytotoxicity in CARD8-expressing HEK 293T cells: sensitive
[10]
  maximum tolerated dose in humans: without reaching a maximum tolerated dose
  serum concentrations reached in humans: > 0.1 µM
[11]
  efficacy against CASP1−/− MV4;11 cells in vivo (bioluminescence, survival): absolutely no efficacy; also recorded: not statistically different
G-CSF
  levels of a number of cytokines, including G-CSF: elevated

Reference: paper PMC6082709 (Nature medicine, 2018)
